Measurements pooled from the literature.
Target: Cytoplasmic tyrosine-protein kinase BMX (BMX, Homo sapiens, UniProt P51813)
Residues used in one study (P51813 1-675): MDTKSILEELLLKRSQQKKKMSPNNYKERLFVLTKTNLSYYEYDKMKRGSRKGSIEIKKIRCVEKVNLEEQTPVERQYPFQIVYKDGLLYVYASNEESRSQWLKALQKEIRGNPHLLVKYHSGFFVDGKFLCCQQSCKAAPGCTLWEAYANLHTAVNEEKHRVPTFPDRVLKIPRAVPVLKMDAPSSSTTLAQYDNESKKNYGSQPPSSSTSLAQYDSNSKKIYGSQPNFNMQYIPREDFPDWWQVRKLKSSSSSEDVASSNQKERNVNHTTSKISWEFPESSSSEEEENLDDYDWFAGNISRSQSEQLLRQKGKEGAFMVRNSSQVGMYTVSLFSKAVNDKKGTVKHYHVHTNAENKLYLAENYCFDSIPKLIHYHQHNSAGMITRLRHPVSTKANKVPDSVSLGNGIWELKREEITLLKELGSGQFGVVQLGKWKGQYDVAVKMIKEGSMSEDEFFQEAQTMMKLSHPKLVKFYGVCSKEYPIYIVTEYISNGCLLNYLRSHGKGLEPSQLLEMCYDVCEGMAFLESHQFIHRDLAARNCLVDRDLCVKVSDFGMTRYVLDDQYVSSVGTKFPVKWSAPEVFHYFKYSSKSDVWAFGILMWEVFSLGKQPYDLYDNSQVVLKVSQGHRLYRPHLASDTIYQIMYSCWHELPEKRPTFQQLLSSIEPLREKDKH

CN1CCN(c2cnc3c(C4CCN(C(=O)c5ccc(OC(F)(F)F)cc5N)CC4)ncnc3c2)CC1  remaining binding (cell-free assay; competition with immobilised ligand; 1 µM): 100%
C[C@@H](c1ccc(-n2cnc3c(N)ncnc32)cc1)N1CCc2nn(C)c(Cc3ccccc3)c2C1=O  remaining binding (binding; competition with immobilised ligand; 0.1 µM): 52%
O=C(c1ccc(Nc2ncc(Cl)c(-c3ccc(Cl)s3)n2)cc1)N1CCC(N2CCCC2)CC1  remaining binding (binding; competition with immobilised ligand; 1 µM): 79%
C=CC(=O)N1CCC(C(=O)NCC(=O)N2CCN(c3nc(-c4cnc(N)nc4C(F)F)nc(N4CCOCC4)n3)CC2)CC1  remaining binding (binding; competition with immobilised ligand; 1 µM): 99%
CN(C)c1nccc(-c2cnc3ncccn23)n1  remaining binding (binding; 1 µM): 100%
COc1cnc(Nc2cccc(S(N)(=O)=O)c2)nc1N1CCN(c2ccccc2)CC1  remaining binding (binding; competition with immobilised ligand; 1 µM): 93%
Nc1ncc2c(n1)-c1c([nH]c3ccc(C#CC4CC4)cc13)CCCC2  remaining binding (binding; competition with immobilised ligand; 1 µM): 86%
CCOCCn1cc(C(=O)Nc2ccc(-n3nc(-c4cccnc4)cc3C(F)(F)F)cn2)ccc1=O  remaining binding (cell-free assay; competition with immobilised ligand; 1 µM): 84%
CC1CCCN1c1nccc(-c2cnn3ncccc23)n1 (stereo not drawn)  remaining binding (binding; 1 µM): 94%
COc1ccc2cc(OCC3(C(=O)O)CN(C(=O)c4ccc(F)cc4)C3)ccc2c1  remaining binding (cell-free assay; competition with immobilised ligand; 1 µM): 87%
O=C(Nc1c[nH]nc1C(=O)NC1CCNCC1)c1cc(F)cc(F)c1  remaining binding (binding; competition with immobilised ligand; 1 µM): 100%
COc1ncc2cc3ccccc3nc2c1C#N  remaining binding (cell-free assay; competition with immobilised ligand; 5 µM): 99%
CN(CCCC(F)(F)F)c1nccc(-c2cnn3ncccc23)n1  remaining binding (binding; 1 µM): 83%
O=C(NCCCN1CCOCC1)c1ccc(Nc2nccc(-c3cc4ccccc4s3)n2)cc1  remaining binding (binding; competition with immobilised ligand; 1 µM): 100%
CN(C)c1nccc(-c2cnn3ncccc23)n1  remaining binding (binding; 1 µM): 87%
C[C@H](c1cccc(C#N)c1)n1cc(Cl)cc(C(N)=O)c1=N  remaining binding (cell-free assay; competition with immobilised ligand; 1 µM): 77%
O=C(c1ccc(Nc2ncc(Cl)c(-c3cc4ccccc4s3)n2)cc1)N1CCC(N2CCCC2)CC1  remaining binding (binding; competition with immobilised ligand; 1 µM): 75%
CC(=O)c1c(NS(C)(=O)=O)c2cc(-c3ccc(Cl)cc3)c(-c3ccc(Cl)cc3Cl)nc2n(C)c1=O  remaining binding (cell-free assay; competition with immobilised ligand; 1 µM): 100%
C[C@H]1CCN(c2nccc(-c3cnn4ncccc34)n2)C1  remaining binding (binding; 1 µM): 84%
O=C(O)[C@H]1[C@H](Cn2nnc3ccccc3c2=O)CC[C@@H]1C(=O)c1ccc(OCCC2CCOCC2)cc1  remaining binding (cell-free assay; competition with immobilised ligand; 1 µM): 92%
CN(c1nccc(-c2cnn3ncccc23)n1)C1CC1  remaining binding (binding; 1 µM): 82%
